Assay results from PubChem BioAssay AID743238 (Broad Institute, 2013).
The campaign covered roughly 360,000 compounds. About 200 (0.056%) were called active.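 How the source made its calls: active means mean normalized replicate activation at least 10% and every replicate at or above 10%; inconclusive means only one of the two criteria met; inactive means mean below 10% and not all replicates reach 10%.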 Many of the other results were omitted from the sample, so actives are more common in it than they were.

Experiment: activators of inactive X chromosome reactivation, primary screen, imaging, XiGFP fibroblasts, GFP high-content imaging, set 2 (AID 743238);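 further: 0% = median of on-plate neutral control wells and 100% = ellipticine 6 µM median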
Conditions: XiGFP mouse fibroblasts, % GFP-positive cells imaging, 3 d; at 7.58 µM; stronger effect = higher value; cells co-treated with 5-aza-dC sensitizer; scaled so ellipticine positive control = 100%
Procedure, shortened: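 Schedule: 3 d treatment, 15 min room-temperature fixation; system: 68-5-11 XiGFP fibroblast line; buffer or medium: DMEM plus 5-aza-dC sensitizer; control set: ellipticine 6 µM positive control; compound: one concentration, pinned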
In the case of `C[C@@H]1CN([C@H](C)CO)C(=O)c2cc(NC(=O)CCCCCC(=O)Nc3ccccc3N)ccc2O[C@@H]1CN(C)S(=O)(=O)c1ccc(Cl)cc1`, the activation is reported as -0.749% (inactive). In the case of `CN(C)CC(=O)N[C@@H]1CC[C@H](CC(=O)O)O[C@H]1CO`, the activation is reported as -0.0755% (inactive). With `O=C(CC1CC1)N1[C@@H](CO)[C@H](c2ccccc2)C12CN(Cc1cccnc1)C2` the activation was 0.0215% (inactive). For `C[C@@H]1CCCCO[C@@H](CN(C)Cc2ccncc2)[C@@H](C)CN([C@H](C)CO)C(=O)c2cc(NS(=O)(=O)c3cccs3)ccc2O1`, the activation was 0.415% (inactive). In the case of `C[C@H]1CN([C@@H](C)CO)C(=O)Cc2cc(NC(=O)Cc3ccccc3)ccc2O[C@@H]1CN(C)S(=O)(=O)c1ccc(Cl)cc1`, the activation is reported as -1.34% (inactive). In the case of `Cc1ccc(S(=O)(=O)N(C)CC(=O)NCCc2c[nH]c3ccccc23)cc1`, the activation is reported as 0.082% (inactive). For `CCCNC(=O)N1C[C@@H](C)[C@@H](OC)CN(C)C(=O)c2ccc(NC(=O)C3CCC3)cc2OC[C@@H]1C`, the activation was -0.29% (inactive). With `C[C@@H]1CN([C@@H](C)CO)C(=O)Cc2cc(NC(=O)C3CC3)ccc2O[C@H]1CN(C)C(=O)NC1CCCCC1` the activation was -0.834% (inactive). For `C[C@@H]1CN([C@@H](C)CO)S(=O)(=O)c2ccc(Br)cc2O[C@@H]1CN(C)C(=O)CN(C)C`, the activation was 0.922% (inactive). In the case of `C[C@@H]1CN([C@H](C)CO)C(=O)c2cccc(NS(=O)(=O)c3ccc(Cl)cc3)c2O[C@@H]1CN(C)CC1CC1`, the activation is reported as 0.281% (inactive). In the case of `CCC(=O)Nc1ccc2c(c1)C(=O)N(C)C[C@@H](OC)[C@@H](C)CN(C(=O)CN(C)C)[C@@H](C)CO2`, the activation is reported as 0.206% (inactive). In the case of `O=C(c1ccccn1)N1CC2(C1)[C@@H](c1ccccc1)[C@@H](CO)N2C(=O)C1CCCCC1`, the activation is reported as -0.0175% (inactive). In the case of `C[C@@H]1CN([C@H](C)CO)C(=O)c2cc(-c3ccccc3F)cnc2O[C@H]1CN(C)C(=O)CN(C)C`, the activation is reported as 3.17% (inactive). For `Cc1noc(C)c1NC(=O)N(C)C[C@@H]1Oc2c(NC(=O)C3CCCCC3)cccc2C(=O)N([C@H](C)CO)C[C@@H]1C`, the activation was -0.974% (inactive). In the case of `COc1cccc(-c2cnc3c(c2)C(=O)N([C@H](C)CO)C[C@H](C)[C@H](CN(C)Cc2ccncc2)O3)c1`, the activation is reported as 0.983% (inactive). In the case of `Cc1ccc(S(=O)(=O)N(C)C[C@@H]2Oc3c(NC(=O)Nc4c(C)noc4C)cccc3C(=O)N([C@@H](C)CO)C[C@@H]2C)cc1`, the activation is reported as -0.145% (inactive). With `CN(C)CCCNC(=O)C[C@@H]1C=C[C@H](NC(=O)c2ccccc2F)[C@H](CO)O1` the activation was -0.107% (inactive). With `C[C@H](CO)N1C[C@H](C)[C@@H](CN(C)S(=O)(=O)c2cccs2)Oc2ccc(NC(=O)Nc3ccc(C(F)(F)F)cc3)cc2CC1=O` the activation was -0.017% (inactive). In the case of `COc1cccc(S(=O)(=O)N[C@H]2C=C[C@H](CC(=O)NC3Cc4ccccc4C3)O[C@H]2CO)c1`, the activation is reported as 0.645% (inactive). For `O=C(C[C@H]1C=C[C@@H](NC(=O)Nc2cc(F)ccc2F)[C@@H](CO)O1)NCc1ccc2c(c1)OCO2`, the activation was 0.137% (inactive). With `O=C(NC(Cc1ccc(O)cc1)C(=O)O)/C(=C/c1ccccc1)NC(=O)c1ccccc1` (configuration not stated) the activation was 0.249% (inactive). With `CN1CCN(C(=O)C[C@@H]2CC[C@@H]3[C@H](COC[C@H](O)CN3CC3CCOCC3)O2)CC1` the activation was 0.0745% (inactive). For `C[C@@H]1CN([C@@H](C)CO)C(=O)c2cc(C#CC3CCCCC3)cnc2O[C@@H]1CN(C)Cc1cncnc1`, the activation was -1.05% (inactive). For `C[C@@H]1CCCCO[C@H](CN(C)Cc2ccncc2)[C@@H](C)CN([C@H](C)CO)C(=O)c2cc(NS(C)(=O)=O)ccc2O1`, the activation was -0.0215% (inactive). For `CCS(=O)(=O)N1CC(=O)N2[C@H](C1)[C@@H](c1ccc(C#Cc3ccc(F)cc3)cc1)[C@@H]2CO`, the activation was 0.458% (inactive). With `COc1ccccc1C(=O)N/C(=C/c1ccc2c(c1)OCO2)C(=O)Nc1cccc(C(=O)O)c1` the activation was 0.184% (inactive). For `Cc1cccc2cc3c(N)c(C(=O)N4CCCc5ccccc54)sc3nc12`, the activation was 39.9% (active). In the case of `CCCN1[C@H](CO)[C@H](c2ccc(C#CC3CCCCC3)cc2)[C@@H]1CNC(=O)C1CC1`, the activation is reported as 0.049% (inactive). With `C[C@@H]1CC=CC[C@@H](c2ccccc2)NC(=O)[C@@H](Cc2ccccc2)N(C)C(=O)c2ccccc2O1` (mixture of isomers) the activation was 0.0795% (inactive). With `CCCNC(=O)NC[C@H]1[C@H](c2ccc(C3=CCCCC3)cc2)[C@H](CO)N1C(C)=O` the activation was -0.0205% (inactive). In the case of `COc1ccc(NC(=O)Nc2ccc3c(c2)[C@H]2C[C@H](CC(=O)NC4CCCC4)O[C@@H](CO)[C@H]2O3)cc1`, the activation is reported as 4.51% (inactive). With `COc1ccc(N2C(=O)C3CCCN3C2c2cccc(OC)c2)cc1` (configuration not stated) the activation was 12.3% (active). In the case of `Cc1noc(C)c1NC(=O)Nc1ccc2c(c1)C(=O)N([C@H](C)CO)C[C@@H](C)[C@H](CN(C)C(=O)Nc1cccc3ccccc13)OCCCC[C@@H](C)O2`, the activation is reported as 0.305% (inactive). With `CC(=O)N1[C@@H]2c3ccc(-c4ccccc4)c(=O)n3C[C@@H]2[C@@H](CO)[C@@H]1C(=O)NCc1ccccc1F` the activation was 0.21% (inactive). In the case of `Cc1ccc(S(=O)(=O)Nc2ccc3c(c2)C(=O)N([C@@H](C)CO)C[C@H](C)[C@@H](CN(C)CC2CC2)O3)cc1`, the activation is reported as -0.069% (inactive). In the case of `C[C@H](CO)N1C[C@H](C)[C@H](CN(C)S(=O)(=O)c2ccc(Cl)cc2)Oc2ccc(NC(=O)C3CCCCC3)cc2C1=O`, the activation is reported as -0.051% (inactive). With `CCC(=O)NC[C@H]1[C@@H](c2ccc(C3=CCCC3)cc2)[C@@H](CO)N1C(=O)C1CC1` the activation was -0.043% (inactive). With `CO[C@@H]1CN(C)C(=O)c2cc(NC(=O)NC3CCCC3)ccc2OC[C@H](C)NC[C@H]1C` the activation was 0.41% (inactive). In the case of `C[C@@H]1CCCCO[C@@H](CN(C)S(=O)(=O)c2cn(C)cn2)[C@@H](C)CN([C@@H](C)CO)C(=O)c2cc(NC(=O)NC3CCCCC3)ccc2O1`, the activation is reported as 0.153% (inactive). With `C[C@H](CO)N1C[C@H](C)[C@@H](CN(C)S(C)(=O)=O)Oc2ccc(NC(=O)Nc3ccc4c(c3)OCO4)cc2CC1=O` the activation was 0.005% (inactive).
